Measurements taken from ChEMBL document CHEMBL2406937, “Discovery of Pyridones As Oral AMPK Direct Activators” (ACS Med Chem Lett, 2013).
Values after ≈ are worked out from the molar mass of the structure shown. Active and inactive are the calls of the source. The calls are words filed in the database; no cut-off is given here.

How the values were obtained:
[1] = target: AMP-activated protein kinase (AMPK) alpha-1/beta-1/gamma-1 (Homo sapiens) (UniProt P54619+Q9Y478+Q13131); assay: Activation of human recombinant AMPK alpha1beta1gamma1 by FRET assay; assay type: protein-complex assay
Procedure, shortened: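 Activation of the α1β1γ1 heterotrimer, reported as pEC200 = −log(concentration giving a 2-fold increase in AMPK activity). Values are means of at least 2 independent experiments.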

[2] = Clearance in mouse at 1 mg/kg, iv; assay type: ADME, organism-based; set-up: dose 1 mg/kg, route intravenous; details: in vivo
Procedure, shortened: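 Mouse iv pharmacokinetics. 1 mg/kg given as a solution in DMSO/hydroxypropyl-β-cyclodextrin 20% in pH 7 buffer (5:95). Blood clearance is determined.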

[3] = AUC in mouse at 5 mg/kg, po; assay type: ADME, organism-based, Plasma; set-up: dose 5 mg/kg, route oral; details: blood
Procedure, shortened: (§1)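 Mouse pharmacokinetics. Oral dosing at 5 or 30 mg/kg as a suspension in HPMC K100 0.5%/Tween 80 0.1% in pH 7 buffer. AUC is measured in blood. Bioavailability is taken against an iv dose of 1 mg/kg.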

[4] = Plasma protein binding in mouse; assay type: ADME, cell-free; details: read-out: PPB (converted)
[5] = Permeability of the compound by PAMPA; assay type: ADME; details: read-out: permeability
Procedure, shortened: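 Passive permeability is measured by parallel artificial membrane permeability assay (PAMPA).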

[6] = Oral bioavailability in mouse at 5 mg/kg; assay type: ADME, organism-based; details: in vivo; procedure, shortened: as §1
[7] = Solubility of the compound; assay type: physicochemical
Procedure, shortened: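 Solubility is the soluble fraction of the oral formulation (HPMC K100 0.5%/Tween 80 0.1% in pH 7 buffer) made by ball milling from solid powder. The maximum is […].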

[8] = Dissociation constant, pKa of the compound; assay type: physicochemical
Mus musculus [9] = assay: Antidiabetic activity in ob/ob mouse assessed as reduction in blood glucose level at 30 mg/kg, po bid for 5 days measured 12 hrs after last dose relative to control; assay type: functional; set-up: scale not given: the % may be the effect or the level left
Procedure, shortened: (§2)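 ob/ob mice are gavaged bid for 5 days at 10 or 30 mg/kg without P-gp inhibitor. Blood glucose is measured 12 h after the last gavage and compared with control.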

[10] = target: AMPK alpha2/beta2/gamma1 (Homo sapiens) (UniProt P54646+O43741+P54619); assay: Activation of human recombinant AMPK alpha2beta2gamma1; assay type: protein-complex assay
Blood [11] = assay: Ratio of AUC in mouse blood in presence of P-gp inhibitor GF120918 to AUC in mouse blood at 30 mg/kg, po; assay type: ADME, organism-based; set-up: dose 30 mg/kg, route oral; details: in vivo
Procedure, shortened: (§3)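 Mice are dosed orally (5 or 30 mg/kg) as a suspension in HPMC K100 0.5%/Tween 80 0.1% in pH 7 buffer, alone or co-administered with the P-gp inhibitor GF120918 at 30 mg/kg. Mean blood AUC with the inhibitor is compared with AUC without it.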

Mus musculus [12] = assay: Antidiabetic activity in ob/ob mouse assessed as reduction in blood glucose level at 10 mg/kg, po bid for 5 days measured 12 hrs after last dose relative to control; assay type: functional; set-up: scale not given: the % may be the effect or the level left; procedure, shortened: as §2
Blood [13] = assay: Ratio of AUC in mouse blood in presence of P-gp inhibitor GF120918 to AUC in mouse blood at 5 mg/kg, po; assay type: ADME, organism-based; set-up: dose 5 mg/kg, route oral; details: in vivo; procedure, shortened: as §3
Mus musculus [14] = assay: Antidiabetic activity in ob/ob mouse assessed as reduction in blood glucose level at 100 mg/kg, po bid for 5 days in presence of P-gp inhibitor GF120918 relative to control; assay type: functional; set-up: scale not given: the % may be the effect or the level left
Procedure, shortened: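 ob/ob mice receive chronic oral treatment at 100 mg/kg co-administered with the P-gp inhibitor. The blood glucose reduction is assessed against control.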

[15] = target: AMPK alpha1/beta1/gamma3 (Homo sapiens) (UniProt Q9Y478+Q13131+Q9UGI9); assay: Activation of human recombinant AMPK alpha1beta1gamma3; assay type: protein-complex assay
[16] = target: AMPK alpha1/beta2/gamma1 (Homo sapiens) (UniProt O43741+P54619+Q13131); assay: Activation of human recombinant AMPK alpha1beta2gamma1; assay type: protein-complex assay
[17] = target: AMPK alpha2/beta1/gamma1 (Homo sapiens) (UniProt P54646+P54619+Q9Y478); assay: Activation of human recombinant AMPK alpha2beta1gamma1; assay type: protein-complex assay
[18] = target: AMPK alpha2/beta2/gamma3 (Homo sapiens) (UniProt P54646+O43741+Q9UGI9); assay: Activation of human recombinant AMPK alpha2beta2gamma3; assay type: protein-complex assay
[19] = target: AMPK alpha1/beta1/gamma2 (Homo sapiens) (UniProt Q9UGJ0+Q9Y478+Q13131); assay: Activation of human recombinant AMPK alpha1beta1gamma2; assay type: protein-complex assay
[20] = Oral bioavailability in mouse at 30 mg/kg; assay type: ADME, organism-based; details: in vivo; procedure, shortened: as §1
[21] = AUC in mouse at 30 mg/kg, po; assay type: ADME, organism-based, Plasma; set-up: dose 30 mg/kg, route oral; details: blood; procedure, shortened: as §1

Chain of AMP-activated protein kinase (AMPK) alpha-1/beta-1/gamma-1 (Homo sapiens) (P54619 whole entry): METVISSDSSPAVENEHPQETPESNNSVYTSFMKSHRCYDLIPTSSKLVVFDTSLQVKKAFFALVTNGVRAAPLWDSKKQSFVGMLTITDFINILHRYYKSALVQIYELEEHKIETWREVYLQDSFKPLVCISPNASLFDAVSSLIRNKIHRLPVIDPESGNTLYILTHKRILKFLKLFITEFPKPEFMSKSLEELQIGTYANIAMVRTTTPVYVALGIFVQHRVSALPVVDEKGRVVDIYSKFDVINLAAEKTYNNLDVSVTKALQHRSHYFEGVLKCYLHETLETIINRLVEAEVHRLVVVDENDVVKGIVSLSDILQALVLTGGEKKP
Chain of AMP-activated protein kinase (AMPK) alpha-1/beta-1/gamma-1 (Homo sapiens) (Q13131 whole entry partner): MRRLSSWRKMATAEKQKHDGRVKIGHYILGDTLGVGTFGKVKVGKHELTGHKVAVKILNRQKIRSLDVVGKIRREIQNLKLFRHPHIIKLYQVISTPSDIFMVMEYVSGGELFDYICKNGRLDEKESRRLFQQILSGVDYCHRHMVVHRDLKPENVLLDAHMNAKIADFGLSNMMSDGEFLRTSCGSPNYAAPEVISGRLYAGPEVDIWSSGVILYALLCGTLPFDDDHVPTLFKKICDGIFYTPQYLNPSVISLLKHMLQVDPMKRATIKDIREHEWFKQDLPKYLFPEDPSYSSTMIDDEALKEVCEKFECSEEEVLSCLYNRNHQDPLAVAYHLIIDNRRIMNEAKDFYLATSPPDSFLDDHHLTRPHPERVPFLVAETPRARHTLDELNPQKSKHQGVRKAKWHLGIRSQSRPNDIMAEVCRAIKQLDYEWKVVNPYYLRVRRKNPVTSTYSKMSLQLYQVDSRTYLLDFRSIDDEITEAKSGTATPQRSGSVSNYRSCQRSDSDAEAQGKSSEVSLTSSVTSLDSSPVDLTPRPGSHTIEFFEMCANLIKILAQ
Chain of AMP-activated protein kinase (AMPK) alpha-1/beta-1/gamma-1 (Homo sapiens) (Q9Y478 2-270 partner limits assumed): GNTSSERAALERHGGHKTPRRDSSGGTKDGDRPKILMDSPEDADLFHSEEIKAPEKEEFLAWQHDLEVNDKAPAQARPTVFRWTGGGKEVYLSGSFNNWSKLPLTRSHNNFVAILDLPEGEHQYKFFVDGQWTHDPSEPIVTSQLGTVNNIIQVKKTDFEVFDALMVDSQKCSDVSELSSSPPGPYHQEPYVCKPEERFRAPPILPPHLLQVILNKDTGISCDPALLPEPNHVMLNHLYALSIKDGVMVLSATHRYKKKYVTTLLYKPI
Chain of AMPK alpha2/beta2/gamma1 (Homo sapiens) (O43741 whole entry, looked up): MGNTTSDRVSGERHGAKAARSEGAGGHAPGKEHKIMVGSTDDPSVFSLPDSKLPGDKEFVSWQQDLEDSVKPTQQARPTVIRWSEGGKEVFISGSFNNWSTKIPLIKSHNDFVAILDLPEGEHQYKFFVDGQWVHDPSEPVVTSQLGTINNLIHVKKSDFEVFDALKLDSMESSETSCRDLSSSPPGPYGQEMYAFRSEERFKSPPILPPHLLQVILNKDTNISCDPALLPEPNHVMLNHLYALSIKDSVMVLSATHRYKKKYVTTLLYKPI
Chain of AMPK alpha2/beta2/gamma1 (Homo sapiens) (P54619 whole entry, looked up): as the sequence (P54619 whole entry) above
Chain of AMPK alpha2/beta2/gamma1 (Homo sapiens) (P54646 whole entry, looked up): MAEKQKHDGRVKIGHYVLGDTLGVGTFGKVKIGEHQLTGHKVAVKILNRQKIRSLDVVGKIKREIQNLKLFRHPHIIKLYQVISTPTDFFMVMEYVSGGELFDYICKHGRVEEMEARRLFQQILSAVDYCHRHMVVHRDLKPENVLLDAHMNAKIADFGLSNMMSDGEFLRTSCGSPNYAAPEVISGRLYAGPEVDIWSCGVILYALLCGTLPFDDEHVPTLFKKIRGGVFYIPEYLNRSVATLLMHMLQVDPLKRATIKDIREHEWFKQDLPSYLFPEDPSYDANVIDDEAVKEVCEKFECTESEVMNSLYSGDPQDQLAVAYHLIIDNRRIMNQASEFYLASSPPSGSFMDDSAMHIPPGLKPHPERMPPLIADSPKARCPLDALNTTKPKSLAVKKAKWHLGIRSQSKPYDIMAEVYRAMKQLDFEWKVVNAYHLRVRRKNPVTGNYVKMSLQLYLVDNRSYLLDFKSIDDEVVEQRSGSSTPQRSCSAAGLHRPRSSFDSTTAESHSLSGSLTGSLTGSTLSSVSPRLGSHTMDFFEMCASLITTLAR
Chain of AMPK alpha1/beta2/gamma1 (Homo sapiens) (O43741 whole entry, looked up): as the sequence (O43741 whole entry, looked up) above
Chain of AMPK alpha1/beta2/gamma1 (Homo sapiens) (P54619 whole entry, looked up): as the sequence (P54619 whole entry) above
Chain of AMPK alpha1/beta2/gamma1 (Homo sapiens) (Q13131 whole entry, looked up): as the sequence (Q13131 whole entry partner) above
Chain of AMPK alpha2/beta2/gamma3 (Homo sapiens) (O43741 whole entry, looked up): as the sequence (O43741 whole entry, looked up) above
Chain of AMPK alpha2/beta2/gamma3 (Homo sapiens) (P54646 whole entry, looked up): as the sequence (P54646 whole entry, looked up) above
Chain of AMPK alpha2/beta2/gamma3 (Homo sapiens) (Q9UGI9 whole entry, looked up): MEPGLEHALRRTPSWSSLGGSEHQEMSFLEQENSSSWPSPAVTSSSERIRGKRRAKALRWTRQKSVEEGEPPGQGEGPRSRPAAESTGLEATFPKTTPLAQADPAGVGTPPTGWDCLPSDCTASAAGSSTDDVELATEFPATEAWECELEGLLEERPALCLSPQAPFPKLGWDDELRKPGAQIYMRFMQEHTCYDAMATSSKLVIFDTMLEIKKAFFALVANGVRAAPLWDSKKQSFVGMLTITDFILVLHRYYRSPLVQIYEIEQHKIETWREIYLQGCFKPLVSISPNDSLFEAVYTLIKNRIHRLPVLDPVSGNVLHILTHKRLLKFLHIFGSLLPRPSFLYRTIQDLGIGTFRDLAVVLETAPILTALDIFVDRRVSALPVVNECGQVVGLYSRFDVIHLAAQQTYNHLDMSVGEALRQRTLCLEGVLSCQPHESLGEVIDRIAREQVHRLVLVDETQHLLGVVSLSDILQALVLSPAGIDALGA
Chain of AMPK alpha1/beta1/gamma3 (Homo sapiens) (Q13131 whole entry partner): as the sequence (Q13131 whole entry partner) above
Chain of AMPK alpha1/beta1/gamma3 (Homo sapiens) (Q9UGI9 whole entry partner): as the sequence (Q9UGI9 whole entry, looked up) above
Chain of AMPK alpha1/beta1/gamma3 (Homo sapiens) (Q9Y478 2-270 limits assumed): as the sequence (Q9Y478 2-270 partner limits assumed) above
Chain of AMPK alpha1/beta1/gamma2 (Homo sapiens) (Q13131 whole entry partner): as the sequence (Q13131 whole entry partner) above
Chain of AMPK alpha1/beta1/gamma2 (Homo sapiens) (Q9UGJ0 whole entry): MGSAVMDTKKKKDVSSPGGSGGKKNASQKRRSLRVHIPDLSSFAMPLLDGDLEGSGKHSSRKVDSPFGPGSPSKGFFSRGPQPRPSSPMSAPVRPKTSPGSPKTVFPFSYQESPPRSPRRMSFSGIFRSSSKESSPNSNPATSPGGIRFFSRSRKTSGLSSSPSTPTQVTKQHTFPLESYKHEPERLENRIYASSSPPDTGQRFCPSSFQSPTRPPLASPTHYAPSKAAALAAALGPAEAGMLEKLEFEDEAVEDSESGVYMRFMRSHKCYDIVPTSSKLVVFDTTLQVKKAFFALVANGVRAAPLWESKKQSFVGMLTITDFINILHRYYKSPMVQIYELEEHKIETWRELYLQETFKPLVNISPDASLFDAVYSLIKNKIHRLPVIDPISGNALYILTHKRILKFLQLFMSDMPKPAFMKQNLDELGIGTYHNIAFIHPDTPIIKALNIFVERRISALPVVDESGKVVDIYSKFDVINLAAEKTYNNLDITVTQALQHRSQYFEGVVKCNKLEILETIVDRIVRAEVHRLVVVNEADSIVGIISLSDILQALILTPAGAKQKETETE
Chain of AMPK alpha1/beta1/gamma2 (Homo sapiens) (Q9Y478 2-270 partner limits assumed): as the sequence (Q9Y478 2-270 partner limits assumed) above
Chain of AMPK alpha2/beta1/gamma1 (Homo sapiens) (P54619 whole entry partner): as the sequence (P54619 whole entry) above
Chain of AMPK alpha2/beta1/gamma1 (Homo sapiens) (P54646 whole entry): as the sequence (P54646 whole entry, looked up) above
Chain of AMPK alpha2/beta1/gamma1 (Homo sapiens) (Q9Y478 2-270 partner limits assumed): as the sequence (Q9Y478 2-270 partner limits assumed) above

| SMILES | pEC200 [1] | clearance [2] | AUC [3] | fraction unbound [4] | Papp [5] | bioavailability [6] | solubility [7] | other results |
| --- | --- | --- | --- | --- | --- | --- | --- | --- |
| CCc1ccc(-n2c(Cl)cc3[nH]c(=O)c(-c4ccccc4)c(O)c32)cc1 | 6.3 | 12 mL/min/kg | 3410 ng·h/mL | 0.002 | 15 ×10⁻⁶ cm/s | 50% | 20 µg/mL (≈ 54.8 µM) | pKa [8]: 6 |
| N#Cc1c(O)c2c(-c3ccc(-c4ccccc4O)cc3)csc2[nH]c1=O | 8.5 | 24 mL/min/kg | 80 ng·h/mL | 0.013 | < 0.3 ×10⁻⁶ cm/s | 2% | 500 µg/mL (≈ 1390 µM) |  |
| COc1cccc(-c2ccc(-n3c(Cl)cc4[nH]c(=O)c(-c5cccc(C(=O)O)c5)c(O)c43)cc2)c1O | 8.7 | 1 mL/min/kg | 403 ng·h/mL | < 0.001 | < 0.06 ×10⁻⁶ cm/s | 0.5% | 325 µg/mL (≈ 646 µM) |  |
| N#Cc1c(O)c2c(cc(Cl)n2-c2ccc(-c3ccsc3)cc2)[nH]c1=O | 8.1 | 0.9 mL/min/kg | 19500 ng·h/mL | < 0.001 | < 0.07 ×10⁻⁶ cm/s | 21% | 186 µg/mL (≈ 506 µM) | Activity (Mus musculus [14]): 17%; Activity [10]: Active; pKa [8]: < 2 |
| Cc1ccc(-c2ccc(-n3c(Cl)cc4[nH]c(=O)c(C#N)c(O)c43)cc2)cc1 | 7.5 | 0.7 mL/min/kg | 17000 ng·h/mL | < 0.001 | 0.48 ×10⁻⁶ cm/s | 14% | 129 µg/mL (≈ 343 µM) | pEC200 [10]: 5.5; pEC200 [16]: < 4.5; pEC200 [18]: 5.5 |

Continued, in another order:

| pEC200 [1] | clearance [2] | AUC [3] | fraction unbound [4] | Papp [5] | bioavailability [6] | solubility [7] | SMILES | other results |
| --- | --- | --- | --- | --- | --- | --- | --- | --- |
| 5.3 |  |  |  |  |  |  | COc1cccc(-c2ccc(-n3ccc4[nH]c(=O)c(C#N)c(O)c43)cc2)c1 |  |
| 8 | 2.4 mL/min/kg | 70 ng·h/mL | 0.007 | < 0.04 ×10⁻⁶ cm/s | < 1% | 500 µg/mL (≈ 1340 µM) | COc1cccc(-c2ccc(-n3ccc4[nH]c(=O)c(C#N)c(O)c43)cc2)c1O |  |
| 5.5 |  |  |  |  |  |  | COc1ccccc1-c1ccc(-n2ccc3[nH]c(=O)c(C#N)c(O)c32)cc1 |  |
| 7.6 | 0.3 mL/min/kg | 41300 ng·h/mL | < 0.001 | 11 ×10⁻⁶ cm/s | 15% | 25 µg/mL (≈ 54.5 µM) | COc1cccc(-c2ccc(-n3c(Cl)cc4[nH]c(=O)c(-c5ccccc5)c(O)c43)cc2)c1O | Activity (Mus musculus [9]): 17%; Activity [10]: Active; Ratio AUC (Blood [11]): 2; Activity (Mus musculus [12]): 13% |
| 9.2 | 3 mL/min/kg | 892 ng·h/mL | < 0.001 | < 0.3 ×10⁻⁶ cm/s | 3% | 42.5 µg/mL (≈ 104 µM) | COc1cccc(-c2ccc(-n3c(Cl)cc4[nH]c(=O)c(C#N)c(O)c43)cc2)c1O | Ratio AUC (Blood [13]): 10; Activity (Mus musculus [14]): 18%; pEC200 [10]: 7.3; Activity [15]: Active; Activity [16]: Active; Activity [17]: Active; pEC200 [18]: 7.3; Activity [19]: Active |
| 7.8 | 34 mL/min/kg |  |  |  |  |  | N#Cc1c(O)c2c(ccn2-c2ccc(-c3ccccc3O)cc2)[nH]c1=O | bioavailability [20]: 10%; AUC [21]: 1490 ng·h/mL |
| 6.8 |  |  |  | < 0.08 ×10⁻⁶ cm/s |  | 59 µg/mL (≈ 165 µM) | COc1ccc(-c2ccc(-n3ccc4[nH]c(=O)c(C#N)c(O)c43)cc2)cc1 |  |
